In ChEMBL document CHEMBL1142726, “In search of a novel anti-HIV drug: multidisciplinary coordination in the discovery of 4-[[4-[[4-[(1E)-2-cyanoethenyl]-2,6-dimethylphenyl]amino]-2- pyrimidinyl]amino]benzonitrile (R278474, rilpivirine)” (J Med Chem, 2005):

Assays:
[1] = system: Human immunodeficiency virus 1; assay: Effective concentration against human immunodeficiency virus type 1 wild type srtain; type: functional, organism-based
How it was run: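 MT-4 human T-cells infected with wild-type HIV-1 and exposed to a range of compound concentrations in medium with 10% fetal calf serum. After 5 days at 37 °C, viability was read by automated MTT colorimetric assay, with mock-infected cells run in parallel.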

[2] = system: Human immunodeficiency virus 1; assay: Effective concentration against human immunodeficiency virus type 1 Y181C mutant was determined; type: functional, organism-based
How it was run: (§1)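 MT-4 human T cells infected with wild-type or mutant HIV-1, exposed to a range of compound concentrations in medium with 10% fetal calf serum. After 5 days at 37 °C, viability of infected and mock-infected cells was read by automated MTT colorimetric assay. […] 95% confidence limits are approximately EC50/4 to EC50×4.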

[3] = system: Human immunodeficiency virus 1; assay: Effective concentration against human immunodeficiency virus type 1 K103N and Y181C mutant strain; type: functional, organism-based; how it was run: as §1
[4] = system: Human immunodeficiency virus 1; assay: Effective concentration against human immunodeficiency virus type 1 G190S mutant strain; type: functional, organism-based; how it was run: as §1
[5] = system: Human immunodeficiency virus 1; assay: Effective concentration against human immunodeficiency virus type 1 K103N mutant strain; type: functional, organism-based; how it was run: as §1
[6] = system: Human immunodeficiency virus 1; assay: Effective concentration against human immunodeficiency virus type 1 Y188L mutant strain; type: functional, organism-based; how it was run: as §1
[7] = system: Human immunodeficiency virus 1; assay: Effective concentration against human immunodeficiency virus type 1 L100I mutant strain; type: functional, organism-based; how it was run: as §1
[8] = system: Human immunodeficiency virus 1; assay: Effective concentration against human immunodeficiency virus type 1 wild type strain; type: functional, organism-based
[9] = system: Human immunodeficiency virus 1; assay: Effective concentration against human immunodeficiency virus type 1Y181C mutant strain; type: functional, organism-based; how it was run: as §1
[10] = system: Human immunodeficiency virus 1; assay: Effective concentration against human immunodeficiency virus type 1 in K103N mutant strain; type: functional, organism-based; how it was run: as §1
[11] = system: Human immunodeficiency virus 1; assay: Effective concentration against human immunodeficiency virus type 1 wild type; type: functional, organism-based; how it was run: as §1
[12] = system: Human immunodeficiency virus 1; assay: Effective concentration against rhuman immunodeficiency virus type 1 L100I mutant strain; type: functional, organism-based; how it was run: as §1
[13] = system: Human immunodeficiency virus 1; assay: Effective concentration against rhuman immunodeficiency virus type 1 Y181C mutant strain; type: functional, organism-based; how it was run: as §1
[14] = system: Human immunodeficiency virus 1; assay: Effective concentration against rhuman immunodeficiency virus type 1 K103N and Y181C mutant strains; type: functional, organism-based
[15] = Area under the concentration time curve in dog (intravenous dosage of 1.25 mg/kg) was determined; type: ADME, organism-based, Canis lupus familiaris; set-up: dose 1.25 mg/kg, route intravenous; conditions: in vivo
How it was run: (§2)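 Pharmacokinetics after single iv dosing of drug formulated in PEG 400. Species: Sprague-Dawley rat (4 mg/kg), beagle dog, cynomolgus monkey and white New Zealand rabbit (1.25 mg/kg each). Elimination half-life (t1/2) and exposure (AUCinf) calculated from plasma concentration–time data.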

[16] = system: Human immunodeficiency virus 1; assay: Effective concentration against rhuman immunodeficiency virus type 1 wild type mutant strain; type: functional, organism-based; how it was run: as §1
[17] = system: Human immunodeficiency virus 1; assay: Effective concentration against human immunodeficiency virus type 1 K103N and Y181C mutant strains; type: functional, organism-based; how it was run: as §1
[18] = system: Human immunodeficiency virus 1; assay: Effective concentration against human immunodeficiency virus type 1 Y181C mutant strain; type: functional, organism-based; how it was run: as §1
[19] = In vivo half life in dog was determined after oral administration; type: ADME, organism-based, Canis lupus familiaris
How it was run: (§3)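 Oral administration of drug formulated in PEG 400 to Sprague-Dawley rat and beagle dog. Elimination half-life calculated from plasma concentration–time data.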

[20] = Half life in rat was determined after oral administration; type: ADME, organism-based; conditions: in vivo; how it was run: as §3
[21] = Half life in dog was determined by intravenous administration; type: ADME, organism-based, Canis lupus familiaris; conditions: in vivo; how it was run: as §2
[22] = Area under the concentration time curve in rabbit (intravenous dosage of 1.25 mg/kg) was determined; type: ADME, organism-based, Oryctolagus cuniculus; set-up: dose 1.25 mg/kg, route intravenous; conditions: in vivo; how it was run: as §2
[23] = Area under the concentration time curve value in rat (intravenous dosage of 4 mg/kg) was determined; type: ADME, organism-based; set-up: dose 4 mg/kg, route intravenous; conditions: in vivo; how it was run: as §2
[24] = Area under the concentration time curve in monkey (intravenous dosage of 1.25 mg/ kg) was determined; type: ADME; conditions: cercopithecidae, in vivo; how it was run: as §2
[25] = Half life in rat was determined after intravenous administration; type: ADME, organism-based; conditions: in vivo; how it was run: as §2

With `O=C1Nc2ccc(Cl)cc2[C@@](C#CC2CC2)(C(F)(F)F)O1` [EFAVIRENZ] as the molecule, how does the EC50 [1] read?
Its EC50 is 1.4 nM.

And the EC50 [2]?
Its EC50 is 2 nM.

And the EC50 [3]?
Its EC50 is 37 nM.

And the EC50 [4]?
The EC50 was 275 nM.

What about the EC50 [5] of the same molecule?
The EC50 was 28 nM.

And the EC50 [6]?
Its EC50 is 78 nM.

And the EC50 [7]?
Its EC50 is 35 nM.

Which results are given for `Cc1cc(C)c(Nc2ccnc(Nc3ccc(C#N)cc3)n2)c(C)c1` [DAPIVIRINE]?
EC50 [8]: 1.2 nM; EC50 [9]: 7 nM; EC50 [10]: 2 nM; EC50 [4]: 2 nM; EC50 [6]: 37 nM; EC50 [7]: 11 nM

Which results are given for `Cc1ccnc2c1NC(=O)c1cccnc1N2C1CC1` [NEVIRAPINE]?
EC50 [11]: 81 nM; EC50 [4]: 1000 nM; EC50 [5]: 2880 nM; EC50 [6]: 10000 nM; EC50 [12]: 597 nM; EC50 [13]: 10000 nM; EC50 [14]: 10000 nM

For `Cc1cc(/C=C/C#N)cc(C)c1Nc1ccnc(Nc2ccc(C#N)cc2)n1` [RILPIVIRINE], which AUC [15] is on record?
Its AUC is 8700 ng·h/mL.

And the EC50 [16]?
Its EC50 is 0.4 nM.

What about the EC50 [17] of the same molecule?
Its EC50 is 1 nM.

What about the EC50 [4] of the same molecule?
Its EC50 is 0.1 nM.

What about the EC50 [5] of the same molecule?
The EC50 was 0.3 nM.

And the EC50 [18]?
The EC50 was 1.3 nM.

What about the EC50 [6] of the same molecule?
Its EC50 is 2 nM.

And the half-life [19]?
Its half-life is 39 h.

And the half-life [20]?
The half-life was 2.8 h.

What about the half-life [21] of the same molecule?
The half-life was 31 h.

What about the AUC [22] of the same molecule?
Its AUC is 44000 ng·h/mL.

And the AUC [23]?
The AUC was 3100 ng·h/mL.

And the AUC [24]?
The AUC was 1400 ng·h/mL.

What about the EC50 [7] of the same molecule?
The EC50 was 0.4 nM.

What about the half-life [25] of the same molecule?
The half-life was 4.4 h.
